H9c2 protect – modulators protecting cardiomyocytes from myocardial damage | hit rate 0.63% among 360,000 | AID 588492 | protection from H2O2 cell death, % at 20 µM | H9c2 cardiomyocytes, H2O2 injury protection, ATPLite, 2 h;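 active = compounds giving at least 50% protection of heart cells from peroxide-induced death in the single-dose screen, raw or plate-pattern-corrected value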;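 also: 0% = DMSO wells with peroxide and 100% = DMSO wells without peroxide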
aDG glyco up – alpha-DG glycosylation activation | Pro5-aDG cells, alpha-DG glycosylation AlphaScreen (IIH6); 0% Pro5, 100% B10-LARGE cell signal | activation, % at 10 µM | hit rate 0.22% among 360,000 | AID 624168;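 active = activation of at least 8% versus controls, or a plate z-score of at least 8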;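 also: Pro5 are CHO cells carrying HIG-tagged alpha-DG that lacks glycosylation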
B2AR ag – activates human beta-2 adrenergic receptor causing internalization. Am2.2-beta2AR cells, FAP receptor internalization, flow cytometry. response, % (test concentration not listed). hit rate 0.43% among 340,000. AID 504454;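 active = response above a set limit, near 3 SD of response in nonfluorescent compounds, cut at about 42% in these data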
Target sequence (P07550 whole entry, looked up): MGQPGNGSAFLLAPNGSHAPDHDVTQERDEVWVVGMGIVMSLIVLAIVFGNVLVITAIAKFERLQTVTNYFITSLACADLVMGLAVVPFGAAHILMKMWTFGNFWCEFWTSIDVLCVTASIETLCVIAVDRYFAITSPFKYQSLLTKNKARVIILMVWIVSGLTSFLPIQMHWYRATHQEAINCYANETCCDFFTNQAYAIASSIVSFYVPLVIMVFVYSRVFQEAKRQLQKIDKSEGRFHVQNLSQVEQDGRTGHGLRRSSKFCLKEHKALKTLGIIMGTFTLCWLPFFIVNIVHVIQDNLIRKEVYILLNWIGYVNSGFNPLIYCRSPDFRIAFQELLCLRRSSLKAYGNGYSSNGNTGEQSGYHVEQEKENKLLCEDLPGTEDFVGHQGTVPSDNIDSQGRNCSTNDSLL
PfGluPho inh – PfG6PD (Plasmodium falciparum) enzyme inhibition | hit rate 0.78% among 350,000 | PfGluPho enzyme, NADPH resazurin-diaphorase fluorescence | inhibition, % at 20 µM;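 active = inhibition reaching at least a set limit at 20 µM in the primary screen, cut at about 59% in these data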;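 also: 0% = DMSO wells with substrate and 100% = DMSO wells lacking glucose-6-phosphate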
HKDC1 inh – blocks human hexokinase HKDC1 activity. Q2TB90. recombinant HKDC1, G6PDH/diaphorase resazurin coupled fluorescence. inhibition, % at 20 µM. hit rate 0.16% among 340,000. AID 493160;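 active = inhibition above about 35% when tested at 20 µM, limit read from the data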;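 also: plate controls were DMSO wells with enzyme for no effect and DMSO wells lacking enzyme for full effect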
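Incubation: 90 min at room temperature in dark / Material: recombinant HKDC1 (HK5) hexokinase enzyme, produced in-house / Quantity: enzyme 5 µg/mL final / Compound: one dose of 20 µM, 1% DMSO / Reagent: glucose and ATP substrates / Buffer or medium: Tris pH 8.0 buffer with MgCl2, Tween-20, BSA, BME / Technique: resorufin fluorescence at 613 nm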
UCH37 DUB inh – blocks the human deubiquitinase UCH37; hit rate 0.33% among 330,000; inhibition, % (concentration not given with the values); purified proteasome/UCH37, Ub-AMC cleavage fluorescence;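 active = mean inhibition over replicate wells above about 20%, limit read from the data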;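 also: 0% = compound-free wells with enzyme and 100% = wells lacking proteasome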
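Reagent: Ub-AMC substrate; assay system: Proteasome-associated human UCH37 deubiquitinase; controls: no-proteasome and no-compound wells; read-out: % inhibition of Ub-AMC cleavage fluorescence; timing: 30 min preincubation with enzyme, 25 min cleavage at room temperature; signal: AMC fluorescence from Ub-AMC cleavage, excitation 355 nm, emission 460 nm; buffer or medium: Tris-HCl pH 7.4 plus ovalbumin, ATP-MgCl2, DTT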
An asterisk follows results filed as active; i = inactive; . = no result given. This is a sample that favours compounds with a hit; in the whole collection about 2.1% have one here.

SMILES	H9c2 protect	aDG glyco up	B2AR ag	PfGluPho inh	HKDC1 inh	UCH37 DUB inh
Cc1cc(C(=O)N/N=C/c2cc(Br)ccc2OC(=O)c2ccccc2Cl)n[nH]1	51*	0	4	-2	-9	.
Cc1ccc(CN2CCN(N=Cc3ccc(C(=O)O)cc3)CC2)c(C)c1	.	.	.	.	.	2
CCOc1cc2c(cc1O)CCC1C2CCC2(C)C(O)CCC12 (stereo not given)	3	0	23	-5	-1	.
CCN1CCSc2ccc(C(=O)NCc3ccccc3F)cc21	10	0	8	49	-1	-53
COc1ccc(C(=O)N=c2sc3c(C)ccc(OC)c3n2C)cc1OC	24	0	47*	22	1	-234
COc1ccc(/C=C(/NC(=O)c2ccco2)C(=O)N2CCOCC2)cc1	-6	1	49*	-9	-2	9
C=CCc1cccc(/C=N/NC(=O)c2ccc3nc[nH]c3c2)c1O	50*	1	12	1	-18	.
CN1CCN(c2cc(N3CCN(C(=O)c4ccco4)CC3)c3c4c(onc24)-c2ccccc2C3=O)CC1	15	-1	19	74*	21	13
Oc1ccc(C2CNCc3sccc32)cc1O (stereo not given)	54*	0	1	28	-6	2
O=C(Nc1nc(-c2ccc(S(=O)(=O)N3CCCC3)cc2)cs1)C1COc2ccccc2O1 (stereo not given)	66*	0	21	-9	4	7
COc1ccc(N(CC(=O)Nc2ccc(C)cc2)S(=O)(=O)c2c(C)noc2C)cc1	-6	1	0	-9	-1	1
N#CCC(=O)NN=Cc1cn(Cc2ccc(Cl)cc2Cl)c2ccccc12	.	.	.	.	.	4
O=c1[nH]cnc2c1c(-c1ccccc1)cn2-c1ccccc1	-3	1	4	10	1	-2
COc1ccc(-c2nc(NC(=O)c3c(C)noc3C)sc2C)cc1	-5	0	2	0	-2	0
Cc1[nH]c2ccccc2c1/C=N/NC(=O)c1cccs1	56*	0	-7	12	-2	.
CN(CCO)c1cc(N2CCCCC2)c2nonc2c1[N+](=O)[O-]	0	-1	-2	4	6	5
Cc1c(C)c2cccnc2c2ncccc12	35	1	5	5	10	-1
Cc1ccc(S(=O)(=O)/N=C/c2cc(Br)ccc2O)cc1	54*	0	2	-19	2	.
Cc1c(C(=O)N/N=C/c2c(O)ccc3ccccc23)nnn1-c1nonc1N	60*	0	9	-11	2	.
O=C(O)c1nn(CCOc2ccc(Br)cc2)c(=O)c2ccccc12	55*	0	11	12	0	1
O=C(COC(=O)c1ccc([N+](=O)[O-])o1)NC1CCS(=O)(=O)C1 (stereo not given)	2	0	1	10	-8	25*
CC(=O)Nc1cc(-c2cccc(C(=O)N(C)C)c2)cn2c(-c3ccc(C(C)=O)cc3)cnc12	55*	0	.	.	.	.
O=C(COc1cccc2cccnc12)NN=Cc1ccc(O)cc1	.	.	.	.	.	2
COC(=O)c1ccc(C(C(=O)NCc2ccccc2)N(Cc2cccs2)C(=O)c2cnccn2)cc1 (stereo not given)	76*	0	-7	-1	8	5
COc1cccc2sc(N=CN(C)C)nc12	.	.	.	.	.	8
SMILES	H9c2 protect	aDG glyco up	B2AR ag	PfGluPho inh	HKDC1 inh	UCH37 DUB inh
CCOc1ccc(NC(=O)CN(C)C(=O)CCc2nc3ccccc3c(=O)[nH]2)cc1OCC	50	0	.	-3	.	.
Nc1ccc2nn(-c3ccccc3)nc2c1	-20	5.9*	3	-18	8	i
CCOC(=O)c1c(C)nc2c(c1-c1cc(OC)ccc1OC)C(=O)c1ccccc1-2	-2	0	6	-6	0	5
CC(=O)Nc1cc(-c2ccc(C(=O)N3CCOCC3)cc2)cn2c(-c3ccc(C(C)=O)cc3)cnc12	76*	0	.	.	.	.
COc1ccnc(-n2cccc2C=NO)c1C#N	.	.	.	.	.	3
CN(CC(=O)Nc1cccc(F)c1)C(=O)Cc1n[nH]c(=O)c2ccccc12	74*	0	1	4	3	1
O=[N+]([O-])c1ccccc1N=Nc1ccc(O)cc1O	9	0	.	-22	8	21*
COc1cc(OC)cc(C(=O)NNC(=O)c2ccccn2)c1	51*	1	5	-23	2	-1
COc1cccc(-c2cnc3c(NC=O)cc(-c4ccc(O)c(OC)c4)cn23)c1	85*	0	.	.	.	.
COc1ccc2ccccc2c1C1CC(=O)N2CN(C)CSC2=C1C#N (stereo not given)	3	0	4	79*	10	6
Cc1cc(C(C)(C)C)ccc1OCCCCN1CCCC1	-18	1	3	-11	0	3
CCCCN(Cc1nc2ccccc2c(=O)[nH]1)C(=O)COc1ccc(F)cc1Cl	10	0	9	29	1	1
O=C(NNC(=O)c1ccccc1O)c1ccc(S(=O)(=O)Nc2ccccc2)cc1	58*	0	-1	-31	-4	0
O=C(COc1ccccc1)NCC(=O)N/N=C/c1ccc(O)cc1O	60*	0	4	-29	-34	.
O=[N+]([O-])c1ccc(C=Nn2c(CO)nc3ccccc32)s1	.	.	.	.	.	3
Cc1ccc(C(=O)NN=Cc2ccc(S(=O)(=O)O)o2)c(Cl)c1	.	.	.	.	.	3
COc1ccc(C(=O)NCCC2=CCCCC2)cc1	1	0	-5	37	-4	2
CC(=O)CSc1ccc(-c2nc3ccccc3[nH]2)cn1	-14	0	-2	9	1	-6
COCCn1c(/C=C/c2ccccc2)nc2ccccc21	-23	0	5	44	0	-189
Cc1cc(C(=O)COc2ccccc2C(N)=O)c(C)n1C1CC1	44	0	-2	7	-1	0
COc1cc(C=NNc2ccc(C(F)(F)F)cn2)ccc1O	.	.	.	.	.	6
CC(=NCCCn1ccnc1)c1c(-c2ccccc2)[nH]n(-c2nc3ccccc3s2)c1=O	59*	0	5	-16	10	2
O=Cc1ccccc1-n1cccn1	20	0	3	-13	-6	0
COc1ccc(/C=C(\C#N)c2nc3ccc(C)cc3[nH]2)cc1Oc1ccc(C(F)(F)F)cc1[N+](=O)[O-]	-9	0	4	-5	-4	3
Cc1cc(NC(=O)Cc2ccccc2)nc2c1c(=O)oc1ccccc12	-1	0	-5	15	-1	1
Cn1nc(C(F)(F)F)c(C=NOC(=O)c2ccccc2Cl)c1SCc1ccccc1Cl	.	.	.	.	.	0
CS(=O)(=O)c1nc(-c2ccc(F)cc2)cc(C(F)(F)F)n1	-11	0	73*	7	-3	3

Compound activity: PubChem, several laboratories
